Test results reported in ChEMBL document CHEMBL1151703, “Irreversible inhibition of dihydrodipicolinate synthase by 4-oxo-heptenedioic acid analogues” (Bioorg Med Chem, 2008).
Calls of active or inactive are those of the source. The calls are words filed in the database; no cut-off is given here.

Assays:
[1] = target: T1, 4-hydroxy-tetrahydrodipicolinate synthase (Escherichia coli K-12) (UniProt P0A6L2); experiment: Ratio of Kinact to Ki(app) for Escherichia coli recombinant DHDPS
T1 sequence (whole entry): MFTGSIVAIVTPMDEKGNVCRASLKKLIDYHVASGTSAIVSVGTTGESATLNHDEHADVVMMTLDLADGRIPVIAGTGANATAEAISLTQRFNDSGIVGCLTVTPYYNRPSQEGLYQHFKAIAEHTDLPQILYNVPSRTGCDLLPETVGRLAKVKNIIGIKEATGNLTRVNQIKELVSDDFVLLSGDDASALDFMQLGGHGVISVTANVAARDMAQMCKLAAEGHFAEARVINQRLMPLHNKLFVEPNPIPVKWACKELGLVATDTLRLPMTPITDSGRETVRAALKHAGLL
Procedure, shortened: (§1)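 Recombinant E. coli DHDPS, purified, pre-incubated with inhibitor for various times before activity measurement in a coupled assay with E. coli DHDPR (modified coupled assay) at 30 °C; inhibitor range 0.1–250 mM across compounds. Each decay curve was fitted to give kobs; kobs versus [I] was fitted to give kinact and Ki(app); the second-order rate constant is kinact/Ki(app).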

[2] = target: T1, 4-hydroxy-tetrahydrodipicolinate synthase (Escherichia coli K-12); experiment: (§2) Inhibition of Escherichia coli recombinant DHDPS overexpressed with DHDPR assessed as residual activity by modified coupled assay; conditions: TDE = time-dependent effect; procedure, shortened: as §1
[3] = target: T2, 4-hydroxy-tetrahydrodipicolinate synthase (Escherichia coli K-12, UniProt P0A6L2); experiment: as §2; conditions: read-out: Ki(app); procedure, shortened: as §1
T2 sequence (P0A6L2 whole entry): T1 sequence (whole entry)

[4] = target: T1, 4-hydroxy-tetrahydrodipicolinate synthase (Escherichia coli K-12); experiment: Inactivation of Escherichia coli recombinant DHDPS; procedure, shortened: as §1
[5] = target: T1, 4-hydroxy-tetrahydrodipicolinate synthase (Escherichia coli K-12); experiment: Inhibition of Escherichia coli recombinant DHDPS overexpressed with DHDPR assessed as residual activity at 2 mM within 6 min by modified coupled assay; procedure, shortened: as §1
[6] = target: T2, 4-hydroxy-tetrahydrodipicolinate synthase; experiment: Inhibition of Escherichia coli DHDPS
[7] = target: T3, 4-hydroxy-tetrahydrodipicolinate synthase (Bacillus subtilis (strain 168), UniProt Q04796); experiment: Inhibition of Bacillus subtilis DHDPS
T3 sequence (Q04796 whole entry): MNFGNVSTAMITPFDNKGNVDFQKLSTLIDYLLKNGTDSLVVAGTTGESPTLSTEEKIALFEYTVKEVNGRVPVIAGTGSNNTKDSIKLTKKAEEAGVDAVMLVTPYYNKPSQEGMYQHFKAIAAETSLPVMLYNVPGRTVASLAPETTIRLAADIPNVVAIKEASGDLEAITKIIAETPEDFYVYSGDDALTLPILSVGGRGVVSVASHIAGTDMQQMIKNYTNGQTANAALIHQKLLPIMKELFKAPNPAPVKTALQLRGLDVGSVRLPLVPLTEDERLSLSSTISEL

[8] = Inhibition of succinyl co-transferase; conditions: read-out: Ki(app)

| Ratio [1] | Activity [2] | Ki [3] | Kinact [4] | Ki [6] | SMILES | also measured |
| --- | --- | --- | --- | --- | --- | --- |
| 0.11 M⁻¹ s⁻¹ | tde | 10.9 mM | 1.2 ×10⁻³ /s | – | CCOC(=O)/C=C/C(=O)CCC(=O)OCC | – |
| 5.9 M⁻¹ s⁻¹ | – | 4.95 mM | 29 ×10⁻³ /s | – | CCOC(=O)/C=C/C(=O)/C=C/C(=O)OCC | Activity [5]: Active |
| – | – | – | – | 700 µM | CCCC(=O)C(=O)O | – |
| – | – | – | – | – | O=C(O)C(=O)CCCC(=O)C(=O)O | Ki [7]: 160 µM |
| – | – | – | – | 830 µM | CCC(=O)C(=O)O | – |
| 0.12 M⁻¹ s⁻¹ | tde | 32.4 mM | 4.1 ×10⁻³ /s | – | O=C(O)/C=C/C(=O)CCC(=O)O | – |
| – | – | – | – | 16 µM | O=CC(=O)O [GLYOXYLATE] | – |
| 1.2 M⁻¹ s⁻¹ | tde | 1.63 mM | 1.9 ×10⁻³ /s | – | O=C(O)/C=C/C(=O)/C=C/C(=O)O | Ki [8]: 530 µM |

| SMILES | Ratio [1] | Activity [2] | Ki [3] | Kinact [4] | Ki [6] | also measured |
| --- | --- | --- | --- | --- | --- | --- |
| O=C(O)C(=O)CF | – | – | – | – | 220 µM | – |
